Laboratory results: ChEMBL document CHEMBL1154919, “Synthesis and biological evaluation of 12-aminoacylphorboids” (J Nat Prod, 2010)
Activity calls are given as the source filed them. The calls are words filed in the database; no cut-off is given here.

Tests used:
[1] = test system: Human immunodeficiency virus 1; assay: Activation of latent recombinant HIV1 LTR-GFP gene expression infected in human Jurkat LAT-GFP cells assessed as GFP positive cells at 10 uM after 6 hrs by flow cytometry; type: functional, organism-based
Outline: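 Jurkat-derived clone latently infected with recombinant virus carrying GFP under HIV-LTR promoter, exposed to compound for 6 h. Histograms shown are one of three independent experiments.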

[2] = molecular target: Protein kinase C delta type (Homo sapiens) (UniProt Q05655); assay: Activation of PKCdelta assessed as [32P] incorporation after 10 mins by scintillation counting
[3] = molecular target: Protein kinase C alpha type (Homo sapiens) (UniProt P17252); assay: Activation of PKCalpha assessed as [32P] incorporation after 10 mins by scintillation counting
[4] = molecular target: Protein kinase C delta type (Homo sapiens) (UniProt Q05655); assay: Activation of PKCdelta in human Jurkat cells assessed as enzyme phosphorylation after 15 mins by Western blotting; type: cell-based
Outline: (§1)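 Jurkat LAT-GFP cells (10^6 cells/ml) exposed for 15 min to compound (increasing concentrations) or TPA 1 µM. Lysed in HEPES pH 8.0 buffer with 0.5% NP-40 and protease/phosphatase inhibitors. 30 µg protein run on 10% SDS-PAGE, blotted to nitrocellulose, probed with anti-phospho-PKCδ (Thr505) and anti-panPKC, ECL detection.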

[5] = test system: Human immunodeficiency virus 1; assay: Activation of latent recombinant HIV1 LTR-GFP gene expression infected in human Jurkat LAT-GFP cells assessed as GFP level at 10 uM after 6 hrs by flow cytometry in presence of PKCinhibitor G06976 pretreated for 30 mins; type: functional, organism-based
Outline: (§2)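 Jurkat LAT-GFP cells (latent HIV-LTR-driven GFP clone) pretreated 30 min with PKC inhibitor (1 µM), then stimulated with compound at 10 µM for 6 h.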

[6] = test system: Human immunodeficiency virus 1; assay: Activation of latent recombinant HIV1 LTR-GFP gene expression infected in human Jurkat LAT-GFP cells assessed as GFP level at 10 uM after 6 hrs by flow cytometry in presence of pan-PKC inhibitor G06983 pretreated for 30 mins; type: functional, organism-based; outline: as §2
[7] = test system: Human immunodeficiency virus 1; assay: Activation of latent recombinant HIV1 LTR-GFP gene expression infected in human Jurkat LAT-GFP cells assessed as GFP positive cells after 6 hrs by flow cytometry relative to control; type: functional, organism-based
Outline: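 Jurkat-derived clone latently carrying recombinant virus with GFP under the HIV-LTR promoter, stimulated with compound at the indicated concentrations for 6 h.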

[8] = molecular target: Protein kinase C delta type (Homo sapiens) (UniProt Q05655); assay: Activation of PKCdelta in human Jurkat cells assessed as enzyme phosphorylation at 1 uM after 15 mins by Western blotting; type: cell-based; outline: as §1
[9] = molecular target: T1, Prostaglandin G/H synthase 2 (Rattus norvegicus) (UniProt P35355); assay: Inhibition of COX2 in LPS-stimulated rat microglia assessed as PGE2 release after 24 hrs by enzyme immunoassay
T1 sequence (whole entry): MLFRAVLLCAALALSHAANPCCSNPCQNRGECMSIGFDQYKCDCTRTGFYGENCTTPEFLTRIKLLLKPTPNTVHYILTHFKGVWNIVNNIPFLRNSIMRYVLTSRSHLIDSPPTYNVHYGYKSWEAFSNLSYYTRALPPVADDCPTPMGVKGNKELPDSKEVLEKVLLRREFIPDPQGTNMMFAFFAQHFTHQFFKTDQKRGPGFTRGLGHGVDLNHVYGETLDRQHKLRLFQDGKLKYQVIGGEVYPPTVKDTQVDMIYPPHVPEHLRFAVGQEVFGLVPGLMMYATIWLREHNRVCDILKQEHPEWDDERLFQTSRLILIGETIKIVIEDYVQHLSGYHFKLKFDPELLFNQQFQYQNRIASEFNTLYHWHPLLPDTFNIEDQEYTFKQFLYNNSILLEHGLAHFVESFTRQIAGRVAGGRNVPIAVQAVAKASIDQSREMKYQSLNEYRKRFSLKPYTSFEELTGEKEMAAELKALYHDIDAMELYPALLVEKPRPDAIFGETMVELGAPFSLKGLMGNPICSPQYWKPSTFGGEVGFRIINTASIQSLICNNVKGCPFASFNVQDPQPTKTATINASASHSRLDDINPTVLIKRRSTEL

[10] = molecular target: T1, Prostaglandin G/H synthase 2 (Rattus norvegicus); assay: Inhibition of COX2 in LPS-stimulated rat microglia after 24 hrs by immunoblotting

Protein kinase C delta type (Homo sapiens), sequence (Q05655 whole entry, looked up): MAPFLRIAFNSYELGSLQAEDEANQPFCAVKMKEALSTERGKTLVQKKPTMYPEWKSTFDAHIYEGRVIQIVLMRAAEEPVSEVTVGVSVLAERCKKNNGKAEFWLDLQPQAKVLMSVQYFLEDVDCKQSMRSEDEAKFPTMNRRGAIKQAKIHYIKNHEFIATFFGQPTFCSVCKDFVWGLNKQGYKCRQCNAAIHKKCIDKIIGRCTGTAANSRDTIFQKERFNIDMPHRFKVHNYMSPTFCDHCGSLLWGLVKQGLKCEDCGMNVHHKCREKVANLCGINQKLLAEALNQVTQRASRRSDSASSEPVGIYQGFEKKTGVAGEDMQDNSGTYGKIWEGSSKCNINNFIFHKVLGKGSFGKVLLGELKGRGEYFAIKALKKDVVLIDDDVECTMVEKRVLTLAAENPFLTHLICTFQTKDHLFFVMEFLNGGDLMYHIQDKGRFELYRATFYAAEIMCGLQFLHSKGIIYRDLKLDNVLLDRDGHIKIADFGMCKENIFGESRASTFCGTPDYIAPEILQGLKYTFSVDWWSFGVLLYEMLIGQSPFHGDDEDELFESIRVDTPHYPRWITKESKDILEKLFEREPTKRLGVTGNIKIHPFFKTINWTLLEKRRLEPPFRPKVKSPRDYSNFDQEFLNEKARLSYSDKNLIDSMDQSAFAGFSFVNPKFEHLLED

`CC(=O)O[C@@]12[C@H](OC(=O)CN(C)C)[C@@H](C)[C@]3(O)[C@@H]4C=C(C)C(=O)[C@@H]4CC(CO)=C[C@H]3[C@@H]1C2(C)C` was tested, and the Activity [1] was “inactive”, the Activity [2] was “inactive” and the Activity [3] was “inactive”.

`CC(=O)O[C@@]12[C@H](OC(=O)[C@H](C(C)C)N(C)C)[C@@H](C)[C@]3(O)[C@@H]4C=C(C)C(=O)[C@@H]4CC(CO)=C[C@H]3[C@@H]1C2(C)C` was tested, and the Activity [4] was “Active”, the Activity [1] was “Active” and the Activity [2] was “Dose-dependent effect”. The Activity [3] was “Dose-dependent effect”, the Activity [5] was “Active” and the Activity [6] was “Active”.

For `CCCCCCCCCCCCCC(=O)O[C@@H]1[C@@H](C)[C@@]2(O)[C@@H](C=C(CO)C[C@]3(O)C(=O)C(C)=C[C@@H]23)[C@@H]2C(C)(C)[C@]12OC(C)=O`, the Activity [7] was “Active”.

`CCCCCCCCCCCCCC(=O)O[C@@H]1[C@@H](C)[C@]2(O)[C@@H]3C=C(C)C(=O)[C@@]3(O)[C@H](O)C(CO)=C[C@H]2[C@@H]2C(C)(C)[C@]12OC(C)=O` was tested, and the Activity [8] was “Active”.

In the case of `CC(=O)O[C@@]12[C@H](OC(=O)[C@@H](N)C(C)C)[C@@H](C)[C@]3(O)[C@@H]4C=C(C)C(=O)[C@@H]4CC(CO)=C[C@H]3[C@@H]1C2(C)C`, the Activity [1] is reported as “inactive”.

`CC(=O)O[C@@]12[C@H](OC(=O)[C@@H](C(C)C)N(C)C)[C@@H](C)[C@]3(O)[C@@H]4C=C(C)C(=O)[C@@H]4CC(CO)=C[C@H]3[C@@H]1C2(C)C` was tested, and the Activity [9] was “inactive”, the Activity [1] was “Active” and the inhibition [10] was “Active”. The Activity [5] was “Active” and the Activity [6] was “Active”.

With `CN[C@H](C(=O)O[C@@H]1[C@@H](C)[C@]2(O)[C@@H]3C=C(C)C(=O)[C@@H]3CC(CO)=C[C@H]2[C@@H]2C(C)(C)[C@]12OC(C)=O)C(C)C` the Activity [1] was “inactive”.

In the case of `CC(=O)O[C@@]12[C@H](OC(=O)[C@H](N)C(C)C)[C@@H](C)[C@]3(O)[C@@H]4C=C(C)C(=O)[C@@H]4CC(CO)=C[C@H]3[C@@H]1C2(C)C`, the Activity [1] is reported as “inactive”.
